# Shown are actives, neighbours in structure and some others; about 2.4% of the full set was active somewhere.
# DNMT1 block – DNMT1 (human) enzyme inhibition. P26358. DNMT1 molecular beacon, Hinp1I cleavage, fluorescence. AID 588458. hit rate 0.83% among 360,000. inhibition (reported as % activation of signal), % at 10 µM; in the data active = inhibition above about 50%
# LMPTP block – LMPTP (human) inhibition | P24666 | recombinant LMPTP-A, OMFP fluorogenic substrate, fluorescence intensity | inhibition, % at 20 µM | hit rate 0.22% among 360,000 | AID 651560;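 active = compounds that cut the enzyme signal by at least half of the control window in the single-dose screen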;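 note: plate controls were DMSO wells with enzyme plus substrate for no effect and substrate without enzyme for full effect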
# Target sequence (P24666 whole entry, looked up): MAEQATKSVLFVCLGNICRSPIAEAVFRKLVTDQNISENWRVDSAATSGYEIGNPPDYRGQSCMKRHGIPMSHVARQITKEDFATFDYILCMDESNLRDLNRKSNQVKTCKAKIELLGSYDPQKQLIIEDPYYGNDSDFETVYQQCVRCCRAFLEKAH
#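 Test system: LMPTP-A phosphatase enzyme; input: 0.625 nM LMPTP-A final; reagent: OMFP substrate, 400 µM final; compound dosing: 20 µM single dose, 3% DMSO; incubation: 50 min dark incubation at room temperature; measured by: endpoint fluorescence intensity from OMFP dephosphorylation; measure: % inhibition relative to no-enzyme and uninhibited control wells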
# NadD inh – NadD (S. aureus) enzyme inhibition | purified NadD enzyme, colorimetric absorbance read-out | inhibition, % at 20 µM | hit rate 0.78% among 360,000 | AID 602399; in the data active = inhibition above about 26%
# Scp1 inh – Scp-1 (human) phosphatase inhibition. Recombinant Scp1, phosphopeptide, malachite green phosphate absorbance. inhibition, % at 20 µM. hit rate 0.88% among 340,000. AID 493091;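 active = inhibition above about 50% at 20 µM, limit read from the data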;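 note: plate controls were DMSO wells with enzyme for no effect and wells lacking enzyme for full effect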
# Target sequence (Q9GZU7 76-261 limits assumed): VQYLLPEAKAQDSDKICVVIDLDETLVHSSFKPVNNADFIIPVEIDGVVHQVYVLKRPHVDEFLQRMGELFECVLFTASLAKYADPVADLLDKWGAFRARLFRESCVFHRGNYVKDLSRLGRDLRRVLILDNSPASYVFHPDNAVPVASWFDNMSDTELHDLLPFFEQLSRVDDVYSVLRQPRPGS
#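 Times: enzyme reaction 45 min at room temperature, colour 5 min, stabilisation 30 min. Material: SCP-1 catalytic fragment, aa 76-261. Medium: Acidic Tris acetate buffer with magnesium and detergent. Signal: colorimetric free-phosphate detection, absorbance 630 nm. Read-out basis: % inhibition of SCP-1 phosphate liberation. Reagent: Phosphorylated 17-residue peptide substrate.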
# STEP block – blocks human striatal-enriched tyrosine phosphatase | P54829 | recombinant STEP, OMFP fluorogenic substrate, fluorescence | inhibition, % at 20 µM | hit rate 0.25% among 360,000;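 active = inhibition at 20 µM, scaled per plate between control wells, above about 37%, limit read from the data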;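 note: 0% = DMSO with enzyme and substrate and 100% = substrate only without enzyme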
#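 Material: STEP (striatal-enriched tyrosine phosphatase) enzyme, cell-free | Medium: 50 mM Bis-Tris pH 6.0 with 2.5 mM DTT and 0.005% Tween 20 | Read-out: Percent inhibition scaled to no-enzyme and uninhibited-enzyme controls, plate-pattern corrected | Signal: Fluorescence read at 480 nm ex / 540 nm em | Times: 20 min reaction, room temperature, in the dark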
# SUMO1-SIM PPI – modulators of human SUMO1-mediated protein-protein interactions; hit rate 0.33% among 360,000; P63165; inhibition, % at 20 µM; SUMO1 binding to a labelled peptide, TR-FRET, 1 h; in the data active = inhibition above about 37%
# Target sequence (P63165 whole entry, looked up): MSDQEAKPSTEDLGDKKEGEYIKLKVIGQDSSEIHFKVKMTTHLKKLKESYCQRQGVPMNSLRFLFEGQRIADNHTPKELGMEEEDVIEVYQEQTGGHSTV
# Scp-1 conf – Scp-1 (human) inhibition, single-dose confirmed | shares compounds with Scp1 inh | recombinant SCP-1 catalytic domain, phosphate release, malachite green absorbance | inhibition, % at 20 µM | hit rate 61% among 2,500 | AID 540281;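 note: plate controls were DMSO with enzyme for no effect and buffer wells lacking enzyme for full effect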
# Scp-1 MG ctr – interferes with malachite green readout, flagging false Scp-1 hits; shares compounds with Scp1 inh; Colorimetric interference counterscreen, malachite green absorbance 630 nm; apparent inhibition (interference), % at 20 µM; 2,500 tested, under 10 active;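 note: compounds added after enzyme reaction finished so only phosphate colour detection is probed; plate controls were DMSO wells with completed Scp-1 reaction for no effect and substrate wells lacking enzyme for full effect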
# Scp1 DSF – binds human Scp-1, shifting its melting temperature; shares compounds with Scp1 inh; AID 540329; Recombinant SCP1, Sypro Orange thermal shift Tm; hit rate 25% among 1,500; thermal shift relative to vanadate control, % at 40 µM;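 active = substances whose mean melting-temperature shift, as a percentage of the reference inhibitor's shift, reaches about 5.3%, limit read from the data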;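 note: 0% = Tm of DMSO wells and 100% = Tm with sodium orthovanadate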
# Beacon interf DR – counter-screen for DNMT1 inhibitors: spectral interference, dose response; shares compounds with DNMT1 block; molecular beacon fluorescence; IC50, µM; 200 tested, under 10 active; call rule not given here
# DNMT1 confirm – confirmation of human DNMT1 inhibitors; inhibition, % at 10 µM; DNMT1 molecular beacon HinP1I cleavage, fluorescence; shares compounds with DNMT1 block; hit rate 8% among 2,300; AID 602385;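 active = average inhibition of at least 30% in the single-concentration confirmation test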
# Beacon interf – counter-screen for DNMT1 inhibitors: spectral interference; shares compounds with DNMT1 block; DNMT1 molecular beacon spectral interference counterscreen, fluorescence 485/520; activation (fluorescence interference), % at 10 µM; hit rate 1% among 2,300; AID 602387;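 active = activation of at least 30% at 10 µM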;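 note: DNMT1 catalytic domain with a HinP1I cleavage step and a FAM/dabcyl DNA beacon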
# * hit, by the source's call; x = no result shown.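 Rule for the calls, unless noted: active = inhibition of at least 30% at 20 µM; inactive = the rest.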
SMILES,DNMT1 block,LMPTP block,NadD inh,Scp1 inh,STEP block,SUMO1-SIM PPI,Scp-1 conf,Scp-1 MG ctr,Scp1 DSF,DNMT1 confirm,Beacon interf,others
CNC(=O)c1ccccc1NC(=O)C1CC(=O)N(C(C)C)C1 (stereo unspecified),-2,-2,3,-4,-1,-1,x,x,x,x,x,
CCC1(CC)NC(=O)N(CC(=O)OCC(=O)Nc2ccccc2OC(F)F)C1=O,9,-2,-1,1,-2,4,-11,-14,x,x,x,
CCOc1cc(/C=N/Nc2ccccc2Cl)ccc1OCC(=O)O,58*,1,5,54*,14,24,16,-12,x,4,5,
C=C(C)C(=O)Nc1cccc(C2=NOC3(C2)C[C@H](C(N)=O)N(C(=O)COc2ccc(Cl)cc2)C3)c1 (stereo partly specified),98*,1,-8,72*,5,104*,75*,2,-8,64*,-2,Beacon interf DR=>99
O=C(COC(=O)C1CC2C=CC1C2)NCc1ccco1 (stereo unspecified),89*,4,-1,71*,4,2,70*,-5,-3,14,8,
CCc1cccc(NC(=O)CCCCCC2NC(=O)NC2C)c1 (stereo unspecified),1,-2,2,-7,-2,2,-19,-16,x,x,x,
Cc1[nH]c(C)c(S(=O)(=O)NCCc2ccc(S(N)(=O)=O)cc2)c1C(=O)N1CCCC1,4,-1,-1,-9,-1,-5,x,x,x,x,x,
CN1C(=O)Cc2cc(S(=O)(=O)N3CCN(c4ccc(Cl)cc4)CC3)ccc21,0,1,14,4,3,3,x,x,x,x,x,
O=C(NCCN1CCNC1=O)C1CCC(=O)N(CCc2ccccc2)C1 (stereo unspecified),1,1,-6,-8,0,0,-16,-12,x,x,x,
O=C(N/N=C/c1cccn1-c1cccc(C(=O)O)c1)Nc1ccccc1,85*,1,3,64*,-1,4,50*,-14,7.0*,2,14,
CCCNC(=O)CC(NS(=O)(=O)c1ccc(OC)cc1)c1ccco1 (stereo unspecified),2,-2,0,-1,-1,1,x,x,x,x,x,
CCOC(=O)[C@H]1[C@H]2COc3cc(OC)ccc3[C@@H]2N2C(=O)N(c3ccc(Cl)cc3)C(=O)[C@@]12C,-2,2,-2,-6,2,-5,x,x,x,x,x,
COc1ccccc1Cn1c(=S)[nH]c2cc(C(=O)N3CCCC(C)C3)ccc2c1=O (stereo unspecified),4,0,9,x,2,0,x,x,x,x,x,
CN(CC(=O)NC(=O)NCc1ccco1)Cc1nc2ccccc2c(=O)[nH]1,70*,0,0,86*,0,3,73*,-7,-4,4,2,
N#C/C(=C/c1ccc(-c2ccccc2[N+](=O)[O-])o1)C(N)=O,-3,-1,3,-1,-2,-11,x,x,x,x,x,
Cc1nc(CS(=O)(=O)c2ccc(Cl)cc2)cc(Sc2ccc(Cl)cc2)n1,3,1,-2,-5,5,-1,x,x,x,x,x,
C/C=C/C=C/C(=O)[C@@H]1[C@@H]([C@]2(C)OC(=O)C(C)=C2O)[C@H]2/C(=C(O)/C=C/C=C/C)C(=O)[C@]1(C)C(=O)C2(C)O (stereo partly specified),85*,2,9,72*,5,25,51*,-19,11*,61*,1,Beacon interf DR=>99
NC(=O)c1c(NC(=O)CSc2nnc(-c3ccco3)n2-c2ccccc2)sc2c1CCC2,86*,21,10,76*,5,16,75*,-4,1,3,3,
C=C(C)C(=O)Nc1cccc(C2=NOC3(C2)C[C@@H](C(N)=O)N(C(=O)/C=C/CC)C3)c1 (stereo partly specified),109*,0,-1,69*,7,64*,57*,-13,-29,42*,1,Beacon interf DR=>99
COc1ccc(CCNC(=O)CSc2nnc3c(n2)[nH]c2ccc(F)cc23)cc1OC,-3,-2,-2,-10,-2,-17,x,x,x,x,x,
Cc1c(CCC(=O)NCC(=O)NCC(=O)O)c(=O)oc2cc3oc4c(c3cc12)CCCC4,1,1,8,1,0,7,x,x,x,x,x,
Cc1nnsc1C(=O)NC(C)C12CC3CC(CC(C3)C1)C2 (stereo unspecified),-1,-1,6,-7,-2,-3,x,x,x,x,x,
O=C(Nc1ccc2c(c1)OCO2)c1cc2ncc(Br)cn2n1,59*,36,27,57*,12,9,66*,-5,1,0,-2,
CCCCOC(=O)Cn1c(=O)oc2ccc(C)cc21,0,-2,-4,-8,-2,-1,x,x,x,x,x,
CCc1ccc(/C(C)=N/NC(=O)CNC(=O)/C=C/c2ccco2)cc1,92*,9,27,94*,24,108*,65*,-12,-14,69*,-6,Beacon interf DR=>99
SMILES,DNMT1 block,LMPTP block,NadD inh,Scp1 inh,STEP block,SUMO1-SIM PPI,Scp-1 conf,Scp-1 MG ctr,Scp1 DSF,DNMT1 confirm,Beacon interf,others
O=C(Nc1ccccc1)c1ccc2nc(-c3ccco3)c(-c3ccco3)nc2c1,83*,42,23,71*,4,33,15,-15,x,4,4,
CCc1nc2oc3ccccc3c(=O)c2c(=O)n1-c1ccc(C)cc1,78*,47,-2,65*,5,11,56*,-16,4,5,1,
O=C(/C=C/c1ccco1)OCC(=O)N1CCCCC1,50*,15,-1,96*,41*,-14,51*,-20,-8,-1,0,
O=C(O)C1CC(=O)N(c2ccc3c(c2)OCCO3)C1 (stereo unspecified),63*,2,1,75*,18,6,55*,-11,-14,4,8,
O=C(O)c1c[nH]c2c([N+](=O)[O-])cccc2c1=O,20,3,2,83*,8,-9,53*,-11,-12,x,x,
Cc1ccc(C(=O)NCc2ccc3c(c2)OCO3)o1,-1,-2,-5,-3,0,-1,x,x,x,x,x,
CCn1nnc(NC(=O)CSc2ccc(Cl)cc2)n1,66*,6,13,51*,-1,4,72*,-6,3,5,2,

# Compound activity from PubChem.
